According to ChEMBL document CHEMBL1158068, “Chaetocochins A-C, epipolythiodioxopiperazines from Chaetomium cochliodes” (2006):
In brackets after ≈: the same amount, converted by molar mass.

How the values were obtained:
Type in all cases: functional
[1] = Growth inhibition of human Bre-04 cells after 48 hrs by SRB assay; settings: Bre04, 48 h
Summary of the method: (§1)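 ATCC cancer lines (Bre-04 = MDA-MB-231, Lu-04 = NCI-H460, N-04 = SF-268), cultured per supplier instructions. Cells seeded in 96-well plates, incubated 16 h at 37 °C, then exposed to a range of compound concentrations for 48 h. Taxol served as positive control. Cytotoxicity read by colorimetric sulforhodamine B (SRB) chemosensitivity assay.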

[2] = Growth inhibition of human Lu-04 cells after 48 hrs by SRB assay; settings: Lu04, 48 h; summary of the method: as §1
[3] = Growth inhibition of human N-04 cells after 48 hrs by SRB assay; settings: N04, 48 h; summary of the method: as §1

SMILES | GI50 [1] | GI50 [2] | GI50 [3]
CS[C@@]1(CO)C(=O)N(C)[C@@](Cc2cn([C@]34C[C@]5(SC)C(=O)N(C)[C@@](CO)(SC)C(=O)N5[C@H]3Nc3ccccc34)c3ccccc23)(SC)C(=O)N1C | 0.06 µg/mL (≈ 0.0778 µM) | 0.05 µg/mL (≈ 0.0648 µM) | 0.2 µg/mL (≈ 0.259 µM)
CS[C@]12COCN3c4ccccc4[C@]4(C[C@]5(SC)C(=O)N(C)[C@@](CO)(SC)C(=O)N5[C@@H]34)n3cc(c4ccccc43)C[C@](SC)(C(=O)N1C)N(C)C2=O [CHAETOCOCHIN A] | 4.1 µg/mL (≈ 5.24 µM) | 3.4 µg/mL (≈ 4.34 µM) | 7 µg/mL (≈ 8.94 µM)
CS[C@@]1(CO)C(=O)N(C)[C@@](Cc2cn([C@]34C[C@@]56SS[C@@](CO)(C(=O)N5[C@H]3Nc3ccccc34)N(C)C6=O)c3ccccc23)(SC)C(=O)N1C [CHAETOCOCHIN C] | 0.4 µg/mL (≈ 0.54 µM) | 1.9 µg/mL (≈ 2.56 µM) | 0.4 µg/mL (≈ 0.54 µM)
CC(=O)O[C@H]1C(=O)[C@@]2(C)[C@H]([C@H](OC(=O)c3ccccc3)[C@]3(O)C[C@H](OC(=O)[C@H](O)[C@@H](NC(=O)c4ccccc4)c4ccccc4)C(C)=C1C3(C)C)[C@]1(OC(C)=O)CO[C@@H]1C[C@@H]2O [PACLITAXEL] | 0.04 µg/mL (≈ 0.0468 µM) | 0.03 µg/mL (≈ 0.0351 µM) | 0.04 µg/mL (≈ 0.0468 µM)
